# Rows were chosen to be rich in hits. Some 1% of all compounds tested hit in one or more screens of this group.
# Arr AP2 block = blocks beta-arrestin peptide binding to AP2 adaptin | FITC-arrestin peptide / GST-AP2 beads, flow cytometry; AP2 beta2 appendage carries R879A mutation | 340,000 compounds, 0.31% hits | inhibition, % at 10 µM;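 active = inhibition above a set limit, near 3 SD of compounds lacking own fluorescence, cut at about 54% in these data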;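 note: plate controls were DMSO wells for no effect and 5 µM unlabelled arrestin peptide for full effect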
#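 System: GST-AP2 R879A glutathione beads. Medium: PBS with 0.05% Tween 20 and 0.1% BSA. Also added: FITC-arrestin peptide, 50 nM. Incubation: 12 min plus 1 h, RT. Measured by: high-throughput flow cytometry of beads, ex 488, em 535 nm. Evaluation: percent drop in bead-associated FITC signal.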
# Lipid droplet = hepatic lipid droplet formation modulation; AML12 mouse hepatocytes, oleate lipid droplets, BODIPY imaging; 240,000 compounds, 0.4% hits; inhibition, % at 6.5 µM;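 active = lipid droplet intensity inhibited by at least 50%, with more than 500 cells counted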
#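 Test system: AML12 mouse liver cells; schedule: overnight exposure; technique: high-content imaging of BODIPY-stained droplets and DAPI nuclei; read-out: % inhibition of corrected integrated BODIPY droplet signal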
# pCIP destab = compounds decreasing mouse p/CIP protein stability; Q05BA5; F442A p/CIP-EGFP cells, EGFP fluorescence, 16 h; decrease of EGFP signal, % at 10 µM; 290,000 compounds, 0.01% hits; AID 1984;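 active = EGFP signal decrease of at least 30% at 10 µM or well 3 SD below plate mean, unless failing retest; inactive = the rest, including hits failing retest or dose response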
# CTSL1 counter = counter-screen for PFM18AAP inhibitors: inhibitors of F. hepatica cathepsin L1. recombinant F. hepatica cathepsin L1, Z-Leu-Arg-MCA fluorescence. inhibition, % at 5.96 µM. 300,000 compounds, 0.49% hits. AID 1906;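 active = inhibition above the mean of all tested compounds plus 3 SD, set per screening campaign, cut at about 17% in these data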;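 note: 0% = plate median of test compound wells and 100% = 1 µM Z-Phe-Ala-diazomethylketone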
# Active calls of the source: *; nt = not tested or not shown.
SMILES,Arr AP2 block,Lipid droplet,pCIP destab,CTSL1 counter
O=C(CCN1C(=O)S/C(=C\c2ccccc2)C1=O)Nc1ccc(S(=O)(=O)Nc2nccs2)cc1,16,nt,-7,2
CC(=O)/C(=N\Nc1ccccc1Cl)Sc1nnc(-c2ccccc2)n1-c1ccccc1,-3,-3,8,9
Cc1ccc(-n2c(C)c(C)c3c(NCCN(C)C)ncnc32)cc1,-4,-15,2,-5
CN(C(=O)c1cc([N+](=O)[O-])ccc1N1CCCC1)C1CCCCC1,23,-8,-41,22*
OCCC1CN(Cc2ccncc2)CCN1C1CCCC1 (stereo not drawn),-7,11,10,1
CCOc1cc(C(=O)OCc2cc(=O)n3c(C)csc3n2)ccc1OC,3,nt,nt,nt
Cc1cc(C(=O)CS(=O)(=O)c2ccc(F)cc2)cc(C)c1O,67*,7,-6,1
Cc1nn(-c2ccccc2)c(N2CCCC2)c1/C=C1\N=C(c2ccc(F)cc2)OC1=O,2,-3,-6,70*
NC(=S)N/N=C1\CCSc2ccc(Cl)cc21,12,-8,6,26*
CC(=O)Nc1ccc(S(=O)(=O)N2CCN(c3ccc(C)c(Cl)c3)CC2)cc1,3,nt,-8,20*
O=C(NCCN1CCOCC1)c1ccc2c(c1)N(Cc1ccccc1)C(=O)CS2,-6,-4,-11,32*
O=C(NCS(=O)(=O)c1ccccc1)c1ccccc1,11,nt,7,30*
CCCNC(=O)Cn1cccc1C(=O)c1ccccc1,22,nt,-7,1
O=C1c2ccccc2C(=O)C12OC2c1cccc2ccccc12 (stereo not drawn),4,7,0,62*
CC(C)CN1C(=O)/C(=C/c2c(N3CCc4ccccc4C3)nc3ccccn3c2=O)SC1=S,nt,120*,-443,nt
C/C(Cc1ccccc1)=N\NC(=O)C1CCCCC1,-7,nt,1,-1
CC(=O)Nc1ccc(NC(=S)NC(=O)C2CC2)cc1,10,3,11,30*
O=C(Cc1ccc(Cl)cc1)N/N=C/c1cccc(O)c1,8,-15,-15,18*
COC(CN(C(=O)CCl)C(C(=O)NC1CCCCC1)c1ccc(Cl)cc1)OC (stereo not drawn),4,-7,1,82*
CCC(=O)NC(c1ccc(OC)cc1)c1c(O)ccc2ccccc12 (stereo not drawn),10,-1,34*,1
Clc1ccc(N/N=C/c2cccnc2)cc1,22,-1,4,17*
CSCC[C@H](NC(=O)OC(C)(C)C)c1nnc(SCC(=O)Nc2ccc(C)cc2C)o1,-13,nt,-8,68*
O=C(NCCc1ccccc1)c1cc2sccc2n1Cc1ccccc1,3,nt,2,4
COc1cc(NC(=O)c2ccccc2)c(OC)cc1NC(=O)Cc1cccs1,21,-5,6,-2
CC(=O)N1CCc2[nH]c3ccccc3c2C1,9,nt,0,2
SMILES,Arr AP2 block,Lipid droplet,pCIP destab,CTSL1 counter
COc1cc(/C=N/NC(N)=S)ccc1OCc1ccc(C)cc1,29,10,4,15
O=C(NC1CCCCC1)c1cc([N+](=O)[O-])ccc1N1CCCC1,5,4,-21,34*
Oc1oc(-c2ccc(Br)cc2)nc1/C=N/c1ccccn1,nt,0,-1,23*
CC1CCN(C(=O)c2ccc3ccccc3c2)CC1,13,3,-6,3
NC(=S)N/N=C\c1c2ccccc2cc2ccccc12,18,-1,-4,84*
Cc1ccc(-n2c(C)nn(CC3CC3)c2=O)cc1,-35,4,-10,-2
CCOC(=O)c1c(-c2ccco2)csc1NC(=O)COC(=O)c1cnc(C)cn1,-1,nt,nt,31*
O=C(c1cnn2c(C(F)F)cc(-c3ccccc3)nc12)N1CCc2ccccc2C1,6,-1,-12,0
NC(=O)[C@@H]1CCCN1C(=O)[C@@H](Cc1cnc[nH]1)NC(=O)[C@@H]1CCC(=O)N1,1,nt,nt,nt
CCn1c(=O)cc(OCC(=O)NCCc2ccc(OC)c(OC)c2)c2ccccc21,9,-3,-8,0
COc1ccc2nc3cc(Cl)ccc3c(C#N)c2c1,-7,-6,-5,19*
CCCNC(=O)Cc1c(O)c2ccccc2[nH]c1=O,2,0,-2,1
CCn1c(CNc2ccc(F)cc2)nnc1SCC(=O)OC1CCCCC1,12,nt,-5,3
C[C@]12c3[nH]c4ccc(Cl)cc4c3CCN1C(=O)[C@@H](CC(=O)NCCN1CCOCC1)C[C@@H]2C(=O)N1CCOCC1,-6,nt,nt,nt
CC(C(=O)NN)n1nnc(N2CCOCC2)n1 (stereo not drawn),13,-21,1,-1
CC(=O)Nc1ccc(S(=O)(=O)/N=C2\C(=O)c3ccccc3C([O-])=C2n2cc[n+](-c3ccccn3)c2)cc1,11,-5,2,31*
O=C(NC1CCCCCCC1)c1cc([N+](=O)[O-])ccc1Cl,-2,-4,-9,-5
Cc1ccc(/C(O)=C2\C(=O)C(=O)N(CCN(C)C)C2c2ccccc2F)cc1 (stereo not drawn),7,nt,-5,3
COc1ccc(CCN/C=C2/CC(=O)NC2=O)cc1OC,3,10,-5,25*
CCN1C(=O)/C(=C2/Sc3ccccc3N2CC)SC1=S,21,1,-6,4
C[C@H](CO)N1C[C@H](C)[C@@H](CN(C)C(=O)NC2CCCCC2)Oc2c(cccc2N(C)C)C1=O,-6,nt,nt,nt
CCCC1CC(C)(/C(C)=N\NC(N)=S)OC1=O (stereo not drawn),56*,-9,-10,10
COC(=O)Nc1nc(C)c(C(=O)N(C)C)s1,-5,nt,7,-2
COc1ccc2nc(C(F)(F)Cl)c(C#N)c(N)c2c1,-17,0,-5,-1
CCSc1nnc(NC(=O)C2CC(=O)N(Cc3ccc(C)cc3)C2)s1 (stereo not drawn),-7,32,15,3
COc1ccc(NC(=O)CCl)cn1,nt,26,-11,17*
CC1(C)Oc2ccc3ccc(=O)oc3c2/C(=C/Nc2cccc(O)c2)C1=O,-5,-3,4,9
CCn1cc(C(=O)NC2CCCc3c2cnn3-c2cccc(C)c2C)cn1 (stereo not drawn),-12,-21,-16,-3
COc1cc(C(=O)c2nccc3cc(OC)c(OC)cc23)c([N+](=O)[O-])cc1OC,15,1,1,42*

# Bioassay records from PubChem.
